Data published in ChEMBL document CHEMBL2412953, “Synthesis and biological evaluation of new N-alkylcarbazole derivatives as STAT3 inhibitors: preliminary study” (Eur J Med Chem, 2013).
The source made the active and inactive calls. No cut-off for these calls is given here.

Experiments:
[1] = biological target: Signal transducer and activator of transcription 3 (Homo sapiens) (UniProt P40763); assay: Inhibition of IL-6-stimulated STAT3 activation in human THP1 cells at 100 uM incubated for 30 mins prior to IL-6 stimulation measured after 15 mins by EMSA relative to control; format: cell-based; conditions: THP-1
Procedure, shortened: (§1)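 THP-1 cells (1.5 × 10⁶/mL; RPMI 1640, 10% FBS, 37 °C, 5% CO₂) pretreated 30 min with compound, then IL-6 20 ng/mL for 15 min. Nuclear extracts, made with protease inhibitors, were assayed for STAT3 DNA-binding by EMSA in Hepes pH 7.9 buffer with poly(dI-dC). Gel bands quantified by densitometry; % inhibition versus IL-6 alone, mean ± SD.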

[2] = biological target: Signal transducer and activator of transcription 3 (Homo sapiens) (UniProt P40763); assay: Inhibition of IL-6-stimulated STAT3 activation in human THP1 cells at 50 uM incubated for 30 mins prior to IL-6 stimulation measured after 15 mins by EMSA relative to control; format: cell-based; conditions: THP-1; procedure, shortened: as §1
THP-1 [3] = assay: Effect on total STAT3 level in IL-6-stimulated human THP1 cells at 50 uM incubated for 30 mins prior to IL-6 stimulation measured after 15 mins by Western blot analysis; format: functional, cell-based
[4] = biological target: T1, Signal transducer and activator of transcription 1-alpha/beta (Homo sapiens) (UniProt P42224); assay: Inhibition of IFNgamma-induced STAT1 activation in human THP1 cells at 50 uM incubated for 30 mins prior to IFNgamma induction measured after 30 mins by EMSA; format: cell-based; conditions: THP-1
T1 sequence (whole entry): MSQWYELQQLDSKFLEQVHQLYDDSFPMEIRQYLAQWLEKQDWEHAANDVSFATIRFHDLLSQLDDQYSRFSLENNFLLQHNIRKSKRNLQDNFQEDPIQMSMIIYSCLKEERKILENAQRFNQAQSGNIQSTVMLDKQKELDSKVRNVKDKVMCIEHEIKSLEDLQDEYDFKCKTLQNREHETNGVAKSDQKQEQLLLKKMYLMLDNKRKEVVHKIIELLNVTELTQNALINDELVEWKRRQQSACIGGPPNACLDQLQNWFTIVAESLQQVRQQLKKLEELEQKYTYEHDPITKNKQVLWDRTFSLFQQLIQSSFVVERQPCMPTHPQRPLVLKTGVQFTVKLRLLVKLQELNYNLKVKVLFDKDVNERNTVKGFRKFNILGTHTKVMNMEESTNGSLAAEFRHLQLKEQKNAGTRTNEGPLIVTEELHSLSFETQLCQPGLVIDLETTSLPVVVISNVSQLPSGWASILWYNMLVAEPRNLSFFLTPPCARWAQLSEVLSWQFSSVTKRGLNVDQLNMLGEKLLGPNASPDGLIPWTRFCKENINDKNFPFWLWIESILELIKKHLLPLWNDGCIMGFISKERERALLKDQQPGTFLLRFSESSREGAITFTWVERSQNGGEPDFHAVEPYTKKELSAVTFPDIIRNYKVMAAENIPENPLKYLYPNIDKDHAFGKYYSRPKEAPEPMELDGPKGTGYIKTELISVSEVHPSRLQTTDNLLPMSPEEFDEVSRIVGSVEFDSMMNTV
Procedure, shortened: (§2)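 THP-1 cells (1.5 × 10⁶/mL) pretreated 30 min with compound, then stimulated 30 min with IFNγ (STAT1) or TNFα plus LPS (NF-κB). Nuclear extracts were analysed for DNA-binding by EMSA.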

THP-1 [5] = assay: Inhibition of TNFalpha and LPS-induced NFkappaB activation in human THP1 cells at 50 uM incubated for 30 mins prior to TNFalpha and LPS-induction measured after 30 mins by EMSA; format: cell-based; procedure, shortened: as §2
[6] = biological target: Signal transducer and activator of transcription 3 (Homo sapiens) (UniProt P40763); assay: Inhibition of IL-6-induced cytosolic STAT3 phosphorylation at Tyr705 in human THP1 cells at 50 uM incubated for 30 mins prior to IL-6 induction measured after 15 mins by Western blot analysis; format: cell-based; conditions: THP-1
Procedure, shortened: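 THP-1 cells (1.5 × 10⁶/mL) pretreated 30 min, then IL-6 20 ng/mL for 15 min. Cells were lysed at 4 °C in HEPES pH 7.4 NP-40 buffer with protease and phosphatase inhibitors. Lysate protein was run on 7.5% SDS-PAGE, blotted to PVDF and probed overnight at 4 °C with rabbit anti-phospho-Tyr705 STAT3.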

Sequence of Signal transducer and activator of transcription 3 (Homo sapiens) (P40763 whole entry): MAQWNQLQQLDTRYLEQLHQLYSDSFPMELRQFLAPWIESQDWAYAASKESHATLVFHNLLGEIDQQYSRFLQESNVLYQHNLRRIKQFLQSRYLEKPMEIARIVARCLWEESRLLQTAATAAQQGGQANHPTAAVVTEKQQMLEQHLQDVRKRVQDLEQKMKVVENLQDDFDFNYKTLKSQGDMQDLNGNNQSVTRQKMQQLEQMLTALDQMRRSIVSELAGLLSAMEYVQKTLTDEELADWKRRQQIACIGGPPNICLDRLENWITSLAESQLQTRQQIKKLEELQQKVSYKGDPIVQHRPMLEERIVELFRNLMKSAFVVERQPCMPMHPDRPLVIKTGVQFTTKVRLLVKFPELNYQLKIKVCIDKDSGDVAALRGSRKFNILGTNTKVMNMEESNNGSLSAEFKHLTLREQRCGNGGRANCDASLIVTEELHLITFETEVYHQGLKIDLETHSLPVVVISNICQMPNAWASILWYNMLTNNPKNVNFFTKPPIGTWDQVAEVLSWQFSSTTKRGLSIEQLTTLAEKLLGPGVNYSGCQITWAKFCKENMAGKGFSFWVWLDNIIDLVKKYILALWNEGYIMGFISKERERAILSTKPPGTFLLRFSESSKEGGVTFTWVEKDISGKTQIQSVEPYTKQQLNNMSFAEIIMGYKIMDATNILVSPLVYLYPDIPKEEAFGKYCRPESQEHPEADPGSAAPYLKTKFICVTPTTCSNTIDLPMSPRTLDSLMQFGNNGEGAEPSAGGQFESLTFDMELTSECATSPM

`COC(=O)c1ccccc1OCCCCCn1c2ccc(OC)cc2c2c(C)ccc(C)c21` gave an inhibition [1] of 3%.
Work on `COC(=O)c1cc(OCCCCCCCn2c3ccccc3c3c(O)cccc32)cc(C(=O)OC)c1` yielded an inhibition [1] of 6%.
For `COC(=O)c1cc(OCCCCCn2c3ccccc3c3c(O)cccc32)cc(C(=O)OC)c1`, the inhibition [1] was 20%.
For `COC(=O)c1cc(OCCCCCn2c3ccc(OC)cc3c3c(C)ccc(C)c32)cc(C(=O)OC)c1`, the inhibition [2] was 50%, the Activity (THP-1 [3]) was “inactive” and the inhibition [4] was “inactive”. The inhibition (THP-1 [5]) was “inactive” and the inhibition [6] was “Active”.
Molecule `COC(=O)c1ccccc1OCCCCCCn1c2ccccc2c2c(O)cccc21` has an inhibition [1] of 3%.
With `COC(=O)c1cc(OCCCCCCn2c3ccccc3c3c(O)cccc32)cc(C(=O)OC)c1` the inhibition [1] was 5%.
Work on `COC(=O)c1ccccc1OCCCCCCn1c2ccccc2c2ccc(O)cc21` yielded an inhibition [1] of 1%.
Work on `COC(=O)c1cc(OCCCCCn2c3ccccc3c3ccc(O)cc32)cc(C(=O)OC)c1` yielded an inhibition [1] of 1%.
`COC(=O)c1cc(OCCCCCCn2c3ccccc3c3ccc(O)cc32)cc(C(=O)OC)c1` was tested, and the inhibition [1] was 1%.
`COC(=O)c1cc(OCCCCCCCn2c3ccccc3c3ccc(O)cc32)cc(C(=O)OC)c1` showed an inhibition [1] of 5%.
For `COC(=O)c1ccccc1OCCCCCCCn1c2ccc(OC)cc2c2c(C)ccc(C)c21`, the inhibition [1] was 6%.
`COC(=O)c1ccccc1OCCCCCCn1c2ccc(OC)cc2c2c(C)ccc(C)c21` gave an inhibition [1] of 1%.
With `COC(=O)c1cc(OCCCCCCCn2c3ccc(OC)cc3c3c(C)ccc(C)c32)cc(C(=O)OC)c1` the inhibition [2] was 90%, the Activity (THP-1 [3]) was “inactive” and the inhibition [4] was “inactive”. The inhibition (THP-1 [5]) was “inactive” and the inhibition [6] was “Active”.
With `COC(=O)c1cc(OCCCCCCn2c3ccc(OC)cc3c3c(C)ccc(C)c32)cc(C(=O)OC)c1` the inhibition [2] was 95%, the Activity (THP-1 [3]) was “inactive” and the inhibition [4] was “inactive”. For the same molecule, the inhibition (THP-1 [5]) was “inactive” and the inhibition [6] was “Active”.
